Measurements as given in ChEMBL document CHEMBL4831479, “Discovery of Novel Thiophene-arylamide Derivatives as DprE1 Inhibitors with Potent Antimycobacterial Activities” (J Med Chem, 2021).
Values after ≈ are worked out from the molar mass of the structure shown.

How the values were obtained:
[1] = test system: Mycobacterium tuberculosis; experiment: Antitubercular activity against Mycobacterium tuberculosis H37Rv assessed as bacterial growth inhibition incubated for 7 days by microplate Alamar blue assay; assay type: functional; conditions: 168 h, time 7 day
In short: (§1)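 MABA: H37Rv or clinical isolates grown to late log phase in 7H9 with 0.2% glycerol, 0.05% Tween 80, 10% ADC; washed, filtered 8 μm, frozen. 2 × 10⁵ CFU per well with twofold compound dilutions, 37 °C; day 7 Tween 80 plus Alamar blue, 16–24 h more, fluorescence ex 530/em 590. MIC = lowest concentration giving ≥90% fluorescence reduction versus bacterium-only controls; RFP, INH, TCA1 controls.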

[2] = Selectivity index, ratio of IC50 for African green monkey Vero cells to MIC for antitubercular activity against Mycobacterium tuberculosis H37Rv; assay type: toxicity; conditions: read-out: Selectivity Index
[3] = test system: Mycobacterium tuberculosis; experiment: Antimycobacterial activity against Mycobacterium tuberculosis H37Rv infected in mouse J774.1 cells assessed as reduction in bacterial colony forming units at 10 ug/ml incubated for 3 days (reference value: 5.52 +/- 0.18 log10CFU); assay type: functional; conditions: dose 10 µg/ml; time 3 day
In short: (§2)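 Mouse J774A.1 macrophages infected with M. tuberculosis H37Rv, treated 3 days at final 10 or 5 μg/mL; rifampicin control at 5 μg/mL. Intracellular log10 CFU counted; Δlog10 CFU = untreated minus treated. Triplicate, at least three separate experiments.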

[4] = test system: Mycobacterium tuberculosis; experiment: Antimycobacterial activity against Mycobacterium tuberculosis H37Rv infected in mouse J774.1 cells assessed as change in bacterial colony forming units at 10 ug/ml incubated for 3 days; assay type: functional; conditions: dose 10 µg/ml; time 3 day; in short: as §2
[5] = test system: Mycobacterium tuberculosis; experiment: Antimycobacterial activity against Mycobacterium tuberculosis H37Rv infected in mouse J774.1 cells assessed as reduction in bacterial colony forming units at 5 ug/ml incubated for 3 days (reference value: 5.52 +/- 0.18 log10CFU); assay type: functional; conditions: dose 5 µg/ml; time 3 day; in short: as §2
[6] = test system: Mycobacterium tuberculosis; experiment: Antimycobacterial activity against Mycobacterium tuberculosis H37Rv infected in mouse J774.1 cells assessed as change in bacterial colony forming units at 5 ug/ml incubated for 3 days; assay type: functional; conditions: dose 5 µg/ml; time 3 day; in short: as §2
HepG2 = experiment: Cytotoxicity against human HepG2 cells assessed as reduction in cell viability measured after 48 hrs by MTT assay; assay type: cell-based; conditions: HepG2, 48 h
In short: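 Threefold serial dilutions gave final concentrations of 64 to 0.26 μg/mL. After 48 h at 37 °C, monolayers were washed with warm HBSS and given fresh medium plus MTT for 4 h. Absorbance was read at 492 nm. IC₅₀ is the concentration giving 50% growth inhibition versus the untreated control.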

[7] = Stability in mouse hepatocytes assessed as parent compound remaining at 1 uM measured after 30 mins by LC-MS/MS analysis; assay type: ADME, cell-based, Hepatocyte; conditions: 0.5 h
In short: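 Hepatocytes from male mice; metabolic stability measured as the amount of parent compound remaining. Concentrations after 30 min incubation were normalized to those at time zero.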

[8] = target: T1, Decaprenylphosphoryl-beta-D-ribose oxidase (Mycobacterium tuberculosis (strain ATCC 25618 / H37Rv)) (UniProt P9WJF1); experiment: Non-covalent inhibition of DprE1 in Mycobacterium tuberculosis H37Rv measured after 7 days by microplate Alamar blue assay; conditions: time 7.0 day; in short: as §1
T1 sequence (whole entry): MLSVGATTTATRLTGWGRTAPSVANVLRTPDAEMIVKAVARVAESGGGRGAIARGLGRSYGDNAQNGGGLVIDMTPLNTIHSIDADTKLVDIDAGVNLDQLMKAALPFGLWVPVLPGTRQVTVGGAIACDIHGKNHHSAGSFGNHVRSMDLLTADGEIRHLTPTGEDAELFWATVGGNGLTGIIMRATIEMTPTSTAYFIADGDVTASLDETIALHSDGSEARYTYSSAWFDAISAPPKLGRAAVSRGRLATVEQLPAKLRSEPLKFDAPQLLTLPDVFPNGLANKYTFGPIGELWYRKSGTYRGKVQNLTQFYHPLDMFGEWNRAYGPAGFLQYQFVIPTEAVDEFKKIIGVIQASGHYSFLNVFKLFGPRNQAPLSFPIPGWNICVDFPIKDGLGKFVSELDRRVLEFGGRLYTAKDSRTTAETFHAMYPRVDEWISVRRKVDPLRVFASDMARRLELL

SMILES	MIC [1] [µg/mL]	selectivity ratio [2]	Activity [3] [log10CFU]	Activity [4] [deltalog10CFU]	Activity [5] [log10CFU]	Activity [6] [deltalog10CFU]	further results
Cc1cnc(NC(=O)c2ccsc2NC(=O)c2ccc(C(=O)N3CCCCC3)cc2)s1	0.19 (≈ 0.418 µM)	–	–	–	–	–	–
O=C(Nc1sccc1C(=O)Nc1nccc(C(F)(F)F)n1)c1ccc(C(=O)N2CCCCC2)cc1	> 32	> 320	4.54	0.98	4.59	0.93	–
CCCNC(=O)c1ccc(C(=O)Nc2sccc2C(=O)NC(=O)OCC)cc1	–	> 320	–	–	–	–	–
CCOC(=O)NC(=O)c1ccsc1NC(=O)c1coc(C(=O)N2CCCCC2)c1	37 (≈ 88.2 µM)	–	–	–	–	–	–
CCOC(=O)NC(=O)c1ccsc1NC(=O)c1ccc(C(=O)N2CCCCC2)s1	–	> 457	–	–	–	–	IC50 (HepG2): > 64 µg/mL
CCOC(=O)NC(=O)c1ccsc1NC(=O)c1ccc(C(=O)NC2CCC(C)(C)CC2)cc1	0.04 (≈ 0.0848 µM)	–	–	–	–	–	–
CCNC(=O)NC(=O)c1ccsc1NC(=O)c1ccc(C(=O)N2CCCCC2)cc1	0.47 (≈ 1.1 µM)	–	–	–	–	–	–
CCOC(=O)NC(=O)c1ccsc1NC(=O)c1nc2ccccc2s1	–	66	4.36	1.16	4.91	0.11	Stability [7]: 79.8%
CCOC(=O)NC(=O)c1ccsc1NC(=O)c1ccc(C(=O)N2CCCCC2)c(F)c1	–	> 4000	4.18	1.34	4.41	1.11	IC50 (HepG2): > 64 µg/mL
COC(=O)NC(=O)c1ccsc1NC(=O)c1ccc(C(=O)N2CCCCC2)cc1	> 32	–	4.77	0.75	5.06	0.46	MIC [8]: 0.12 µg/mL (≈ 0.289 µM); IC50 (HepG2): > 64 µg/mL
NC(=O)c1ccsc1NC(=O)c1ccc(C(=O)N2CCCCC2)cc1	0.2 (≈ 0.56 µM)	–	–	–	–	–	–
Cc1cccc(NC(=O)c2ccsc2NC(=O)c2ccc(C(=O)N3CCCCC3)cc2)n1	15.5 (≈ 34.6 µM)	–	–	–	–	–	–
Cc1ccnc(NC(=O)c2ccsc2NC(=O)c2ccc(C(=O)N3CCCCC3)c(F)c2)n1	> 32	–	–	–	–	–	–
COC(=O)NC(=O)c1ccsc1NC(=O)c1ccc(C(=O)N2CCCCC2)c(F)c1	1.94 (≈ 4.48 µM)	–	4.59	0.93	4.75	0.77	IC50 (HepG2): > 64 µg/mL
CCOC(=O)NC(=O)c1ccsc1NC(=O)c1ccc(C(=O)N2CCCCC2)cc1	–	–	4.45	1.07	4.54	0.98	MIC [8]: 0.055 µg/mL (≈ 0.128 µM); IC50 (HepG2): > 64 µg/mL
CCOC(=O)NC(=O)c1ccsc1NC(=O)c1cc(C(=O)N2CCCCC2)c[nH]1	137 (≈ 327 µM)	–	–	–	–	–	–
Cc1ccnc(NC(=O)c2ccsc2NC(=O)c2ccc(C(=O)N3CCCCC3)cc2)n1	0.03 (≈ 0.0667 µM)	> 27	–	–	–	–	–
COC(=O)C1CCN(C(=O)c2ccsc2NC(=O)c2ccc(C(=O)N3CCCCC3)cc2)CC1	> 32	–	–	–	–	–	–
